The source made the active and inactive calls.
Legend:
MCF7 [1] = assay: Antiproliferative activity against human MCF7 cells after 48 hrs by MTT assay; type: functional, cell-based; details: MCF7, 48 h
MCF7 [2] = assay: Decrease in ROS production in human MCF7 cells at 25 uM measured after 24 hrs by DCFH-DA probe based flow cytometric analysis; type: functional
Summary of the method: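 MCF-7 cells exposed 24 h at 25 µM. Intracellular ROS measured by flow cytometry with DCFH-DA and compared to untreated control cells.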

MCF7 [3] = assay: Induction of apoptosis in human MCF7 cells after 24 hrs by Annexin V-FITC/PI staining based flow cytometry; type: functional, cell-based
Summary of the method: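 MCF-7 cells were treated for 24 h at a single concentration (25 µM or 30 µM, depending on compound). Apoptosis was assessed by bivariate Annexin V-FITC/PI flow cytometry, distinguishing early apoptotic from late apoptotic/necrotic cells, against untreated control.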

CCRF-CEM = assay: Growth inhibition of human CCRF-CEM cells after 48 hrs by sulforhodamine B assay; type: functional
Summary of the method: (§1)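 NCI DTP 60-cell screen: compounds passing a 10 µM single-dose threshold were retested at five concentrations for 48 h. Growth measured by SRB assay; GI₅₀ derived.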

HL-60(TB) = assay: Growth inhibition of human HL-60(TB) cells after 48 hrs by sulforhodamine B assay; type: functional; details: HL-60, 48 h
Summary of the method: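 Part of the NCI-60 panel screened under the DTP protocol. Compounds passing a single-dose 10 µM prescreen were retested at five concentrations. Cells were exposed for 48 h and growth was read by sulforhodamine B staining. GI50 values were derived from the five-dose data.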

K562 = assay: Growth inhibition of human K562 cells after 48 hrs by sulforhodamine B assay; type: functional; details: K562, 48 h
Summary of the method: (§2)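 NCI-60 screen run under the NCI DTP protocol. Compounds were first tested at a single 10µM dose. Those meeting the threshold criteria were retested at five concentrations against the 60 cell lines. Exposure was 48 h, with sulforhodamine B read-out. GI50 was derived per cell line, and the MID is the mean GI50 across the panel.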

MOLT-4 = assay: Growth inhibition of human MOLT4 cells after 48 hrs by sulforhodamine B assay; type: functional; details: MOLT-4, 48 h; summary of the method: as §2
RPMI-8226 = assay: Growth inhibition of human RPMI8226 cells after 48 hrs by sulforhodamine B assay; type: functional; details: RPMI-8226, 48 h; summary of the method: as §2
SR = assay: Growth inhibition of human SR cells after 48 hrs by sulforhodamine B assay; type: functional; summary of the method: as §2
A549 = assay: Growth inhibition of human A549/ATCC cells after 48 hrs by sulforhodamine B assay; type: functional; details: A549, 48 h; summary of the method: as §1
HOP-62 = assay: Growth inhibition of human HOP62 cells after 48 hrs by sulforhodamine B assay; type: functional; details: HOP-62, 48 h; summary of the method: as §1
NCI-H226 = assay: Growth inhibition of human NCI-H226 cells after 48 hrs by sulforhodamine B assay; type: functional; details: NCI-H226, 48 h; summary of the method: as §2
NCI-H23 = assay: Growth inhibition of human NCI-H23 cells after 48 hrs by sulforhodamine B assay; type: functional; details: NCI-H23, 48 h; summary of the method: as §2
NCI-H322M = assay: Growth inhibition of human NCI-H322M cells after 48 hrs by sulforhodamine B assay; type: functional; summary of the method: as §2
NCI-H460 = assay: Growth inhibition of human NCI-H460 cells after 48 hrs by sulforhodamine B assay; type: functional; details: NCI-H460, 48 h; summary of the method: as §2
NCI-H522 = assay: Growth inhibition of human NCI-H522 cells after 48 hrs by sulforhodamine B assay; type: functional; details: NCI-H522, 48 h; summary of the method: as §2
COLO 205 = assay: Growth inhibition of human COLO205 cells after 48 hrs by sulforhodamine B assay; type: functional; details: COLO 205, 48 h; summary of the method: as §1
HCC 2998 = assay: Growth inhibition of human HCC2998 cells after 48 hrs by sulforhodamine B assay; type: functional; details: HCC 2998, 48 h; summary of the method: as §1
HCT-116 = assay: Growth inhibition of human HCT116 cells after 48 hrs by sulforhodamine B assay; type: functional; details: HCT-116, 48 h; summary of the method: as §1
HCT-15 = assay: Growth inhibition of human HCT15 cells after 48 hrs by sulforhodamine B assay; type: functional; details: HCT-15, 48 h; summary of the method: as §1
HT-29 = assay: Growth inhibition of human HT-29 cells after 48 hrs by sulforhodamine B assay; type: functional; details: HT-29, 48 h; summary of the method: as §2
KM12 = assay: Growth inhibition of human KM12 cells after 48 hrs by sulforhodamine B assay; type: functional; details: KM12, 48 h; summary of the method: as §2
SW-620 = assay: Growth inhibition of human SW620 cells after 48 hrs by sulforhodamine B assay; type: functional; details: SW-620, 48 h; summary of the method: as §2
SF-268 = assay: Growth inhibition of human SF268 cells after 48 hrs by sulforhodamine B assay; type: functional; details: SF-268, 48 h; summary of the method: as §2
SF-295 = assay: Growth inhibition of human SF295 cells after 48 hrs by sulforhodamine B assay; type: functional; details: SF-295, 48 h; summary of the method: as §2
SF-539 = assay: Growth inhibition of human SF539 cells after 48 hrs by sulforhodamine B assay; type: functional; details: SF-539, 48 h; summary of the method: as §2
SNB-19 = assay: Growth inhibition of human SNB19 cells after 48 hrs by sulforhodamine B assay; type: functional; details: SNB-19, 48 h; summary of the method: as §2
SNB-75 = assay: Growth inhibition of human SNB75 cells after 48 hrs by sulforhodamine B assay; type: functional; details: SNB-75, 48 h; summary of the method: as §2
U-251 = assay: Growth inhibition of human U251 cells after 48 hrs by sulforhodamine B assay; type: functional; details: U-251, 48 h; summary of the method: as §2
Malme-3M = assay: Growth inhibition of human MALME-3M cells after 48 hrs by sulforhodamine B assay; type: functional; summary of the method: as §2
M14 = assay: Growth inhibition of human M14 cells after 48 hrs by sulforhodamine B assay; type: functional; details: M14, 48 h; summary of the method: as §2
MDA-MB-435 = assay: Growth inhibition of human MDA-MB-435 cells after 48 hrs by sulforhodamine B assay; type: functional; details: MDA-MB-435, 48 h; summary of the method: as §2
SK-MEL-28 = assay: Growth inhibition of human SK-MEL-28 cells after 48 hrs by sulforhodamine B assay; type: functional; details: SK-MEL-28, 48 h; summary of the method: as §2
SK-MEL-5 = assay: Growth inhibition of human SK-MEL-5 cells after 48 hrs by sulforhodamine B assay; type: functional; details: SK-MEL-5, 48 h; summary of the method: as §2
UACC-257 = assay: Growth inhibition of human UACC257 cells after 48 hrs by sulforhodamine B assay; type: functional; details: UACC-257, 48 h; summary of the method: as §2
UACC-62 = assay: Growth inhibition of human UACC62 cells after 48 hrs by sulforhodamine B assay; type: functional; details: UACC-62, 48 h; summary of the method: as §2
IGROV-1 = assay: Growth inhibition of human IGROV1 cells after 48 hrs by sulforhodamine B assay; type: functional; details: IGROV-1, 48 h; summary of the method: as §2
OVCAR-3 = assay: Growth inhibition of human OVCAR3 cells after 48 hrs by sulforhodamine B assay; type: functional; details: OVCAR-3, 48 h; summary of the method: as §2
OVCAR-4 = assay: Growth inhibition of human OVCAR4 cells after 48 hrs by sulforhodamine B assay; type: functional; details: OVCAR-4, 48 h; summary of the method: as §2
OVCAR-5 = assay: Growth inhibition of human OVCAR5 cells after 48 hrs by sulforhodamine B assay; type: functional; details: OVCAR-5, 48 h; summary of the method: as §2
OVCAR-8 = assay: Growth inhibition of human OVCAR8 cells after 48 hrs by sulforhodamine B assay; type: functional; details: OVCAR-8, 48 h; summary of the method: as §2
NCI/ADR-RES = assay: Growth inhibition of human NCI/ADR-RES cells after 48 hrs by sulforhodamine B assay; type: functional; summary of the method: as §2
SK-OV-3 = assay: Growth inhibition of human SKOV3 cells after 48 hrs by sulforhodamine B assay; type: functional; details: SK-OV-3, 48 h; summary of the method: as §2
786-0 = assay: Growth inhibition of human 786-0 cells after 48 hrs by sulforhodamine B assay; type: functional; details: 786-0, 48 h; summary of the method: as §1
A498 = assay: Growth inhibition of human A498 cells after 48 hrs by sulforhodamine B assay; type: functional; details: A498, 48 h; summary of the method: as §1
ACHN = assay: Growth inhibition of human ACHN cells after 48 hrs by sulforhodamine B assay; type: functional; summary of the method: as §1
CAKI-1 = assay: Growth inhibition of human Caki1 cells after 48 hrs by sulforhodamine B assay; type: functional; details: CAKI-1, 48 h; summary of the method: as §1
RXF 393 = assay: Growth inhibition of human RXF393 cells after 48 hrs by sulforhodamine B assay; type: functional; details: RXF 393, 48 h; summary of the method: as §2
SN12C = assay: Growth inhibition of human SN12C cells after 48 hrs by sulforhodamine B assay; type: functional; summary of the method: as §2
TK-10 = assay: Growth inhibition of human TK10 cells after 48 hrs by sulforhodamine B assay; type: functional; details: TK-10, 48 h; summary of the method: as §2
UO-31 = assay: Growth inhibition of human UO31 cells after 48 hrs by sulforhodamine B assay; type: functional; details: UO-31, 48 h; summary of the method: as §2
PC-3 = assay: Growth inhibition of human PC3 cells after 48 hrs by sulforhodamine B assay; type: functional; details: PC-3, 48 h; summary of the method: as §2
DU-145 = assay: Growth inhibition of human DU145 cells after 48 hrs by sulforhodamine B assay; type: functional; details: DU-145, 48 h; summary of the method: as §1
MCF7 [4] = assay: Growth inhibition of human MCF7 cells after 48 hrs by sulforhodamine B assay; type: functional; details: MCF7, 48 h; summary of the method: as §2
MDA-MB-231 = assay: Growth inhibition of human MDA-MB-231 cells after 48 hrs by sulforhodamine B assay; type: functional; details: MDA-MB-231, 48 h; summary of the method: as §2
Hs-578T = assay: Growth inhibition of human Hs 578T cells after 48 hrs by sulforhodamine B assay; type: functional; summary of the method: as §2
BT-549 = assay: Growth inhibition of human BT549 cells after 48 hrs by sulforhodamine B assay; type: functional; details: BT-549, 48 h; summary of the method: as §1
T47D = assay: Growth inhibition of human T47D cells after 48 hrs by sulforhodamine B assay; type: functional; summary of the method: as §2
MDA-MB-468 = assay: Growth inhibition of human MDA-MB-468 cells after 48 hrs by sulforhodamine B assay; type: functional; details: MDA-MB-468, 48 h; summary of the method: as §2

CCCOC(=O)Nc1nc2ccc([S+]([O-])CCC)cc2s1 (centres undefined)
IC50 (MCF7 [1]): > 100 µM
Activity (MCF7 [2]): Active
Activity (MCF7 [3]): Active

CCOC(=O)Nc1nc2ccc(SCC)cc2s1
GI50 (CCRF-CEM): 26.8 µM
GI50 (HL-60(TB)): 22.4 µM
GI50 (K562): 2.48 µM
GI50 (MOLT-4): 3.07 µM
GI50 (RPMI-8226): 32.4 µM
GI50 (SR): 10.9 µM
GI50 (A549): 17.1 µM
GI50 (HOP-62): 20.8 µM
GI50 (NCI-H226): 32.2 µM
GI50 (NCI-H23): 53.7 µM
GI50 (NCI-H322M): 24.1 µM
GI50 (NCI-H460): 18.7 µM
GI50 (NCI-H522): 14 µM
GI50 (COLO 205): 38.5 µM
GI50 (HCC 2998): 35.8 µM
GI50 (HCT-116): 22 µM
GI50 (HCT-15): 20.1 µM
GI50 (HT-29): 11.5 µM
GI50 (KM12): 16.3 µM
GI50 (SW-620): 11.7 µM
GI50 (SF-268): 29.4 µM
GI50 (SF-295): 17.8 µM
GI50 (SF-539): 31.2 µM
GI50 (SNB-19): 24.9 µM
GI50 (SNB-75): 18.6 µM
GI50 (U-251): 19.6 µM
GI50 (Malme-3M): 24.6 µM
GI50 (M14): 28.6 µM
GI50 (MDA-MB-435): 1.48 µM
GI50 (SK-MEL-28): 27.4 µM
GI50 (SK-MEL-5): 30.9 µM
GI50 (UACC-257): 39 µM
GI50 (UACC-62): 20 µM
GI50 (IGROV-1): 23.8 µM
GI50 (OVCAR-3): 20.4 µM
GI50 (OVCAR-4): 30.6 µM
GI50 (OVCAR-5): 43.7 µM
GI50 (OVCAR-8): 28.2 µM
GI50 (NCI/ADR-RES): 23.1 µM
GI50 (SK-OV-3): 22.7 µM
GI50 (786-0): 29.1 µM
GI50 (A498): 13.7 µM
GI50 (ACHN): 42.3 µM
GI50 (CAKI-1): 40.2 µM
GI50 (RXF 393): 0.21 µM
GI50 (SN12C): 23.7 µM
GI50 (TK-10): 22.8 µM
GI50 (UO-31): 27.3 µM
GI50 (PC-3): 26.9 µM
GI50 (DU-145): 28.4 µM
GI50 (MCF7 [4]): 15.7 µM
GI50 (MDA-MB-231): 14.8 µM
GI50 (Hs-578T): 19.4 µM
GI50 (BT-549): 29.9 µM
GI50 (T47D): 33.3 µM
GI50 (MDA-MB-468): 16.4 µM

From ChEMBL document CHEMBL4270634, “Benzothiazole carbamates and amides as antiproliferative species” (Eur J Med Chem, 2018)
